Source: PubChem (several laboratories)
An excerpt weighted towards active compounds, which were near 3.8% of everything screened.
OX1R antag-1 = human HCRTR1 antagonism. O43613. CHO/OX1R cells, Fluo-8 calcium fluorescence, orexin A. inhibition, % at 5 µM. hit rate 0.43% among 330,000;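 active means inhibition above its plate's threshold, mean inhibition of all tested compounds on the plate plus 3 SD, cut at about 37% in these data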;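 further: 0% = orexin A challenge wells and 100% = SB-334867-A antagonist wells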
MPTP block = blocks calcium-induced mitochondrial swelling | inhibition, % at 10 µM | AID 602449 | hit rate 1.4% among 360,000 | isolated mouse mitochondria, Ca2+ swelling absorbance, 30 min;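 active means inhibition of 50% or more, scaled per plate between neutral and stimulator controls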;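 further: 0% = DMSO wells given calcium and 100% = 1 mM EGTA wells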
GPR7 antagonist = antagonists of human GPR7 (neuropeptides B/W receptor 1). GPR7-expressing cells, fluorescence antagonist assay. inhibition, % at 4.4 µM. hit rate 1.1% among 290,000. AID 1861; in the data active means inhibition above about 16%, passing the limit was not always enough;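 further: cells stimulated with the agonist NPW; 0% = agonist with vehicle and 100% = vehicle without agonist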
Target sequence (P48145 whole entry, looked up): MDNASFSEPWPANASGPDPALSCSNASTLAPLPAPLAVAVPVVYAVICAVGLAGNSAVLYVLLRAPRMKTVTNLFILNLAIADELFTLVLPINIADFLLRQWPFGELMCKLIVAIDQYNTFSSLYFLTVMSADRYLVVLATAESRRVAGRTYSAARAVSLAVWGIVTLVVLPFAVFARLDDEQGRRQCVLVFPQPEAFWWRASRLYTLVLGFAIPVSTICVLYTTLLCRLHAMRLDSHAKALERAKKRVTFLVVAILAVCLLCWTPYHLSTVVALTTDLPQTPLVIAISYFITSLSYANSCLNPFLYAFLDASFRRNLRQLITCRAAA
OX1R antag-2 = antagonists of human orexin 1 receptor (OX1R) | OX1R-expressing cells, FRET antagonist read-out | inhibition, % at 6.6 µM | hit rate 1.8% among 330,000 | AID 485270; in the data active means inhibition mostly above about 38%, no sharp cut-off; inactive means mostly below about 40%;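 further: 0% = agonist challenge alone and 100% = reference antagonist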
CHO parental Ca = signal in parental CHO cells, OX1R antagonist counter-screen; parental CHO-K1, ATP-induced calcium, Fluo-8 fluorescence; inhibition, % at 5.6 µM; hit rate 0.63% among 330,000;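 active means inhibition above that plate's mean sample inhibition plus 3 SD, cut at about 26% in these data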;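 further: 0% = ATP-challenged DMSO wells and 100% = DMSO wells without ATP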
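test system = CHO parental line | reagent = ATP stimulus | measured by = intracellular calcium via Fluo-8 no-wash fluorescent dye | control set = ATP and no-ATP DMSO wells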
* hit, by the source's call.

For COc1cccc(C(=O)Nc2nnc(-c3ccccc3)s2)c1OC the results were OX1R antag-1 4, MPTP block -3, GPR7 antagonist 2, OX1R antag-2 52* and CHO parental Ca 9.
`Oc1ccc2ccccc2c1C=NCc1cn2ccsc2n1` gave OX1R antag-1 -2, MPTP block -1, GPR7 antagonist -3, OX1R antag-2 65* and CHO parental Ca -2.
`CC(C)NC(NC(=O)/C=C/c1ccccc1)C(Cl)(Cl)Cl` (stereo not given) gave OX1R antag-1 -14, MPTP block -1, GPR7 antagonist -8, OX1R antag-2 18 and CHO parental Ca -8.
`Cn1c(CO)cnc1SCc1ccc([N+](=O)[O-])cc1` gave OX1R antag-1 -9, MPTP block 1, GPR7 antagonist -3, OX1R antag-2 73* and CHO parental Ca -4.
For COc1ccccc1NC(=O)CSc1nc2ccccc2c(=O)n1C the results were OX1R antag-1 21, MPTP block 25, GPR7 antagonist 18, OX1R antag-2 48* and CHO parental Ca 50*.
Screening CCCCNC(=O)/C(=C\c1ccc([N+](=O)[O-])o1)NC(=O)c1ccccc1 returned OX1R antag-1 -25, MPTP block -1, GPR7 antagonist -1, OX1R antag-2 36 and CHO parental Ca -15.
`O=C(OCC(=O)N1CCCCCC1)c1ccc([N+](=O)[O-])cc1Cl` gave OX1R antag-1 -26, MPTP block -1, GPR7 antagonist -1, OX1R antag-2 46* and CHO parental Ca 2.
For Cc1ccccc1C(=O)N1CCN(c2ccc(NC(=O)CSc3ccc(Cl)cc3)cc2)CC1 the results were OX1R antag-1 13, MPTP block 1, GPR7 antagonist 6, OX1R antag-2 23 and CHO parental Ca 31*.
COc1ccc(NC(=S)NCc2ccco2)cc1 was read as OX1R antag-1 -13, MPTP block 0, GPR7 antagonist 3, OX1R antag-2 13 and CHO parental Ca 12.
Screening CCN1C(=O)/C(=C2/C=CC=CN2C)SC1=S returned OX1R antag-1 4, MPTP block 4, GPR7 antagonist 4, OX1R antag-2 46* and CHO parental Ca 5.
Screening O=C(CSc1ccc2ccccc2n1)N1CCC(c2noc3ccc(F)cc23)CC1 returned OX1R antag-1 3, MPTP block 9, GPR7 antagonist -5, OX1R antag-2 55* and CHO parental Ca -10.
Screening O=C(CNS(=O)(=O)c1cccc(F)c1)OCC(=O)N1CCCC1=O returned OX1R antag-1 12, MPTP block -1, OX1R antag-2 4 and CHO parental Ca -10.
For CCC(C)NC(=O)c1ccc2c(c1)S(=O)(=O)c1ccccc1C2=O (stereo not given) the results were MPTP block 0 and GPR7 antagonist -11.
`CCCN(CC(=O)Nc1ccccc1OC)C(=O)Cc1ccc2c(c1)CCC2` gave OX1R antag-1 0, MPTP block -1, OX1R antag-2 48* and CHO parental Ca -28.
`Cc1cccn2c(=O)c3cc(C(=O)NCC4CCCO4)c(=N)n(Cc4cccnc4)c3nc12` (stereo not given) gave OX1R antag-1 -24, MPTP block -3, GPR7 antagonist 5, OX1R antag-2 60* and CHO parental Ca -3.
C=CCNC(=S)N1CCN(Cc2ccccc2)CC1 was read as OX1R antag-1 7, MPTP block -1, GPR7 antagonist -6, OX1R antag-2 13 and CHO parental Ca -3.
Screening CCc1ccc(/C=C/C(=O)C2C(=O)c3ccccc3C2=O)cc1 returned OX1R antag-1 8, MPTP block -4, GPR7 antagonist 4, OX1R antag-2 22 and CHO parental Ca 35*.
`O=C(NN=C1c2ccccc2-c2ccccc21)c1ccccn1` gave OX1R antag-1 85*, MPTP block 0, GPR7 antagonist -12, OX1R antag-2 75* and CHO parental Ca -32.
`O=C1CC(N2CCN(c3nc4ccccc4s3)CC2)C(=O)N1Cc1cccs1` (stereo not given) gave OX1R antag-1 -26, MPTP block -1, GPR7 antagonist 20*, OX1R antag-2 18 and CHO parental Ca -21.
`Cc1ccc(CNC(=O)C2CC(c3ccc(C(F)(F)F)cc3)=NO2)o1` (stereo not given) gave OX1R antag-1 1, MPTP block 0, OX1R antag-2 28 and CHO parental Ca 62*.
Screening Cc1ccc(C)c(NC(=O)c2cc(C)nc3ccccc23)c1 returned OX1R antag-1 -16, MPTP block 1, GPR7 antagonist -3, OX1R antag-2 17 and CHO parental Ca 67*.
Screening COc1ccccc1NC(=O)C(C)OC(=O)C1CCN(S(=O)(=O)c2ccc(C)c(C)c2)CC1 (stereo not given) returned OX1R antag-1 -29, MPTP block -1, OX1R antag-2 7 and CHO parental Ca -37.
`CCC(C)(C)NC(=O)CN(C(=O)c1csnn1)c1cccc2c1CCCC2` gave OX1R antag-1 -11, MPTP block -3, GPR7 antagonist 4, OX1R antag-2 8 and CHO parental Ca -5.
CC(C)CCNC(=O)C1(C)CCN1Cc1ccc(-c2ccccn2)cc1 (stereo not given) was read as MPTP block -2.
`CC1=NN(C(N)=S)C(=O)C1N=Nc1ccc(C)c(Br)c1` (stereo not given) gave OX1R antag-1 0, MPTP block 4, GPR7 antagonist -5, OX1R antag-2 2 and CHO parental Ca -2.
`Cc1ccc([C@@H]2CC=C(C(=O)O)[C@H](c3ccc(F)cc3)N2S(=O)(=O)c2ccc(C)cc2)cc1` gave OX1R antag-1 1, MPTP block -2, OX1R antag-2 70* and CHO parental Ca -16.
`CCOc1ccc(CN2CCNC(=O)C2CC(=O)NCCN2CCOC2=O)cc1` (stereo not given) gave OX1R antag-1 1, MPTP block 0, GPR7 antagonist -5, OX1R antag-2 38 and CHO parental Ca 4.
Nc1nnn(CC(=O)N/N=C/C=C/c2ccccc2)n1 was read as OX1R antag-1 -11, MPTP block -2, GPR7 antagonist -7, OX1R antag-2 5 and CHO parental Ca -6.
Screening O=C(COC(=O)c1cc[n+]([O-])cc1)Nc1cc([N+](=O)[O-])ccc1Cl returned OX1R antag-1 -10, MPTP block -3, OX1R antag-2 57* and CHO parental Ca -14.
Cc1cc(SCC(=O)N/N=C/c2ccccc2C(=O)O)c(C)cc1Br was read as OX1R antag-1 -8, MPTP block 1, GPR7 antagonist -10, OX1R antag-2 24 and CHO parental Ca 0.
Screening Cc1ccc(NC2CCCN(C(=O)c3ccoc3)C2)cc1C (stereo not given) returned OX1R antag-1 -15, MPTP block 0, GPR7 antagonist -16, OX1R antag-2 14 and CHO parental Ca -8.
`Cn1cc(C(=O)Nc2ccc(F)c(Cl)c2)cn1` gave OX1R antag-1 7, MPTP block -2, GPR7 antagonist 11, OX1R antag-2 -7 and CHO parental Ca 11.
